Measured values from ChEMBL document CHEMBL4390663, “Cationic biaryl 1,2,3-triazolyl peptidomimetic amphiphiles: synthesis, antibacterial evaluation and preliminary mechanism of action studies” (Eur J Med Chem, 2019).
Converted amounts (≈) assume the structure as drawn.

Experiments:
Staphylococcus aureus [1] = test: Antibacterial activity against methicillin-resistant Staphylococcus aureus NCTC 10442 incubated for 24 hrs by CLSI method; assay type: functional; conditions: NCTC 10442, 24 h
How it was run: (§1)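 Broth microdilution per CLSI aerobic guidance in Mueller Hinton broth, ambient air, 35 °C for 24 h. DMSO stocks were diluted in water, then serially diluted with double-strength broth inoculum added, for final 0.25–128 μg/mL. […] MIC was read visually as the lowest concentration inhibiting growth; the modal value of triplicates was recorded.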

[2] = Haemolytic activity in sheep erythrocytes at 50 ug/ml incubated for 2 hrs under shaking condition relative to control; assay type: ADME, cell-based, Ovis aries, Erythrocyte; conditions: read-out: Activity
How it was run: (§2)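 Compounds in PBS mixed with washed sheep erythrocytes (2% final) at 5 or 50 μg/mL, rocked 2 h at 37 °C, centrifuged; supernatant absorbance at 540 nm. PBS-only value subtracted, then expressed relative to water lysis (100%). Triplicate, means reported.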

Escherichia coli = test: Antibacterial activity against Escherichia coli ATCC 25922 incubated for 18 hrs by CLSI method; assay type: functional; conditions: ATCC 25922, 18 h
How it was run: (§3)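 Screen run by CO-ADD: mid-log cultures in cation-adjusted MHB, 5 × 10^5 CFU/mL, compounds at up to 32 μg/mL in 1:2 serial dilutions (8 steps), final DMSO ≤0.5%, duplicate. 37 °C for 18 h without shaking; OD600 read against media-only and untreated-bacteria references. MIC = lowest concentration giving ≥80% inhibition; colistin standard.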

Pseudomonas aeruginosa = test: Antimicrobial activity against Pseudomonas aeruginosa ATCC 27853 incubated for 18 hrs by CLSI method; assay type: functional; conditions: ATCC 27853, 18 h; how it was run: as §3
Clostridioides difficile [3] = test: Antibacterial activity against Clostridium difficile NSW132 RT027 incubated for 48 hrs by CLSI method; assay type: functional; conditions: NSW132 RT027, 48 h
How it was run: (§4)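 Broth microdilution per CLSI anaerobe method in pre-reduced (2-4 h) Brucella broth with haemin and vitamin K, 35 °C anaerobically for 48 h. Compounds from 5 mg/mL DMSO stocks, twofold dilutions in water mixed with double-strength broth; final 0.25–128 μg/mL. […] Triplicate; modal MIC read visually as lowest concentration inhibiting growth.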

Klebsiella pneumoniae = test: Antibacterial activity against Klebsiella pneumoniae 700603 incubated for 18 hrs by CLSI method; assay type: functional; conditions: Klebsiella pneumoniae, 700603, 18 h; how it was run: as §3
Staphylococcus aureus [4] = test: Antimicrobial activity against Staphylococcus aureus ATCC 43300 incubated for 18 hrs by CLSI method; assay type: functional; conditions: ATCC 43300, 18 h
[5] = Cytotoxicity against human HEK293 cells assessed as reduction in cell growth incubated for 20 hrs by resazurin dye-based fluorometric assay
How it was run: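 HEK293 cells, 5000 per well in DMEM + 10% FBS, exposed to compounds (top 32 μg/mL, 1:2 serial dilution ×8, ≤0.5% DMSO, duplicate) for 20 h at 37 °C, 5% CO2. Resazurin added (2.3 μg/mL final), 3 h further; fluorescence ex 560/em 590 nm. CC50 from sigmoidal dose-response fit against log concentration; tamoxifen standard.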

Enterococcus faecalis [6] = test: Antibacterial activity against Enterococcus faecalis ATCC 29212 incubated for 24 hrs by CLSI method; assay type: functional; conditions: ATCC 29212, 24 h
Clostridioides difficile [7] = test: Antibacterial activity against Clostridium difficile ATCC 700057 incubated for 48 hrs by CLSI method; assay type: functional; conditions: ATCC 700057, 48 h; how it was run: as §4
[8] = Haemolytic activity in sheep erythrocytes at 5 ug/ml incubated for 2 hrs under shaking condition relative to control; assay type: ADME, cell-based, Ovis aries, Erythrocyte; conditions: read-out: Activity; how it was run: as §2
Streptococcus pneumoniae [9] = test: Antibacterial activity against Streptococcus pneumoniae ATCC 49619 incubated for 24 hrs by CLSI method; assay type: functional; conditions: ATCC 49619, 24 h
How it was run: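 CLSI broth microdilution in MHB with 2.5% lysed horse blood, 5% CO2, 35 °C, 24 h. Compounds from 5 mg/mL DMSO stocks diluted in water plus double-strength broth; final 0.25–128 μg/mL. […] Triplicate; modal MIC read visually as lowest growth-inhibiting concentration.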

Acinetobacter baumannii = test: Antimicrobial activity against Acinetobacter baumannii ATCC 19606 incubated for 18 hrs by CLSI method; assay type: functional; conditions: ATCC 19606 = CIP 70.34 = JCM 6841, 18 h; how it was run: as §3
Staphylococcus aureus [10] = test: Antimicrobial activity against Staphylococcus aureus ATCC 29213 incubated for 24 hrs by CLSI method; assay type: functional; conditions: ATCC 29213, 24 h; how it was run: as §1
Staphylococcus aureus [11] = test: Antimicrobial activity against glycopeptide intermediate susceptible Staphylococcus aureus NRS17 incubated for 18 hrs by CLSI method; assay type: functional; conditions: NRS17, 18 h
Streptococcus pneumoniae [12] = test: Antibacterial activity against MDR Streptococcus pneumoniae ATCC 700677 incubated for 18 hrs by CLSI method; assay type: functional; conditions: ATCC 700677, 18 h
Enterococcus faecalis [13] = test: Antimicrobial activity against vancomycin-resistant Enterococcus faecalis clinical isolate incubated for 18 hrs by CLSI method; assay type: functional
Staphylococcus aureus [14] = test: Antimicrobial activity against glycopeptide intermediate susceptible/methicillin-resistant Staphylococcus aureus NRS1 incubated for 18 hrs by CLSI method; assay type: functional; conditions: NRS1, 18 h

| Structure (SMILES) | MIC (Staphylococcus aureus [1]) | hemolysis at 2 h, 50 ug/ml [2] | MIC (Escherichia coli) | MIC (Pseudomonas aeruginosa) | MIC (Clostridioides difficile [3]) | MIC (Klebsiella pneumoniae) | MIC (Staphylococcus aureus [4]) | CC50 at 20 h [5] | MIC (Enterococcus faecalis [6]) | MIC (Clostridioides difficile [7]) | hemolysis at 2 h, 5 ug/ml [8] | MIC (Streptococcus pneumoniae [9]) | MIC (Acinetobacter baumannii) | MIC (Staphylococcus aureus [10]) | MIC (Staphylococcus aureus [11]) | MIC (Streptococcus pneumoniae [12]) | MIC (Enterococcus faecalis [13]) | MIC (Staphylococcus aureus [14]) |
| --- | --- | --- | --- | --- | --- | --- | --- | --- | --- | --- | --- | --- | --- | --- | --- | --- | --- | --- |
| CC(C)CCOc1ccccc1-c1ccccc1OCc1cn(C[C@@H](CCCCN)NC(=O)[C@@H](CCCNC(=N)N)n2cc(C3CCCCC3)nn2)nn1.Cl.Cl | 4 µg/mL | 22.9% | 8 µg/mL | 8 µg/mL | 8 µg/mL | 16 µg/mL | 4 µg/mL | 14.2 µg/mL | 8 µg/mL | 4 µg/mL | 1.9% | 4 µg/mL | 16 µg/mL | 8 µg/mL | – | – | – | – |
| CN[C@H](CC(C)C)C(=O)N[C@H]1C(=O)N[C@@H](CC(N)=O)C(=O)N[C@H]2C(=O)N[C@H]3C(=O)N[C@H](C(=O)N[C@H](C(=O)O)c4cc(O)cc(O)c4-c4cc3ccc4O)[C@H](O)c3ccc(c(Cl)c3)Oc3cc2cc(c3O[C@@H]2O[C@H](CO)[C@@H](O)[C@H](O)[C@H]2O[C@H]2C[C@](C)(N)[C@H](O)[C@H](C)O2)Oc2ccc(cc2Cl)[C@H]1O [VANCOMYCIN] | – | – | – | – | 0.5 µg/mL (≈ 0.345 µM) | – | – | – | – | 0.5 µg/mL (≈ 0.345 µM) | – | 1 µg/mL (≈ 0.69 µM) | – | – | 8 µg/mL (≈ 5.52 µM) | 1 to 2 µg/mL (≈ 0.69 to 1.38 µM) | > 32 µg/mL | 8 µg/mL (≈ 5.52 µM) |
| CC(C)CCOc1ccc2ccccc2c1-c1c(OCc2cn(C[C@@H](CCCNC(=N)N)NC(=O)Cc3ccccc3)nn2)ccc2ccccc12.Cl | 4 µg/mL | 87.4% | > 32 µg/mL | > 32 µg/mL | 64 µg/mL | > 32 µg/mL | 4 µg/mL | 16.5 µg/mL | 8 µg/mL | 64 µg/mL | 1% | 8 µg/mL | > 32 µg/mL | 4 µg/mL | – | – | – | – |
| CC(C)CCOc1ccccc1-c1ccccc1OCc1cn(C[C@@H](CCCNC(=N)N)NC(=O)[C@@H](CCCCN)n2cc(CCc3ccccc3)nn2)nn1.Cl.Cl | 4 µg/mL | 28.8% | 4 µg/mL | 8 µg/mL | 16 µg/mL | 16 µg/mL | 2 µg/mL | 17.4 µg/mL | 8 µg/mL | 16 µg/mL | 1.7% | 4 µg/mL | 16 µg/mL | 4 µg/mL | – | – | – | – |
| CC(C)CCOc1ccc2ccccc2c1-c1c(OCc2cn(C[C@@H](CCCCN)NC(=O)[C@@H](CCCNC(=N)N)n3cc(CC4CCCCC4)nn3)nn2)ccc2ccccc12.Cl.Cl | 4 µg/mL | 88.8% | 32 µg/mL | 32 µg/mL | 16 µg/mL | > 32 µg/mL | 2 µg/mL | > 32 µg/mL | 4 µg/mL | 8 µg/mL | 1.6% | 4 µg/mL | 16 µg/mL | 4 µg/mL | – | – | – | – |
| CC(C)CCOc1ccccc1-c1ccccc1OCc1cn(C[C@@H](CCCCN)NC(=O)[C@@H](CCCNC(=N)N)NC(=O)Cc2ccccc2)nn1.Cl.Cl | 8 µg/mL | 17.5% | 16 µg/mL | 32 µg/mL | 16 µg/mL | 32 µg/mL | 4 µg/mL | 32 µg/mL | 8 µg/mL | 16 µg/mL | 0.6% | 8 µg/mL | 32 µg/mL | 8 µg/mL | – | – | – | – |
| CC(C)CCOc1ccccc1-c1ccccc1OCc1cn(C[C@@H](CCCCN)NC(=O)[C@@H](CCCNC(=N)N)NC(=O)OCC2c3ccccc3-c3ccccc32)nn1.Cl.Cl | 4 µg/mL | – | > 32 µg/mL | > 32 µg/mL | 32 µg/mL | > 32 µg/mL | 4 µg/mL | > 32 µg/mL | 4 µg/mL | 32 µg/mL | – | 4 µg/mL | > 32 µg/mL | 4 µg/mL | – | – | – | – |
| CC(C)CCOc1ccccc1-c1ccccc1OCc1cn(C[C@@H](CCCNC(=N)N)NC(=O)[C@@H](CCCCN)N=[N+]=[N-])nn1.Cl.Cl | 16 µg/mL | – | 16 µg/mL | 32 µg/mL | 32 µg/mL | 32 µg/mL | 8 µg/mL | > 32 µg/mL | 16 µg/mL | 64 µg/mL | – | 8 µg/mL | 16 µg/mL | 16 µg/mL | – | – | – | – |
| CC(C)CCOc1ccccc1-c1ccccc1OCc1cn(C[C@@H](CCCNC(=N)N)NC(=O)[C@@H](CCCCN)n2cc(C3CCCCC3)nn2)nn1.Cl.Cl | 4 µg/mL | – | 8 µg/mL | 8 µg/mL | 32 µg/mL | 32 µg/mL | 4 µg/mL | 15.3 µg/mL | 8 µg/mL | 32 µg/mL | – | 4 µg/mL | 8 µg/mL | 4 µg/mL | – | – | – | – |
| CC(C)CCOc1ccccc1-c1ccccc1OCc1cn(C[C@@H](CCCNC(=N)N)NC(=O)Cc2ccccc2)nn1.Cl | 16 µg/mL | – | > 32 µg/mL | > 32 µg/mL | 16 µg/mL | > 32 µg/mL | 16 µg/mL | 29 µg/mL | 16 µg/mL | 64 µg/mL | – | 16 µg/mL | > 32 µg/mL | 16 µg/mL | – | – | – | – |
| CC(C)CCOc1ccccc1-c1ccccc1OCc1cn(C[C@@H](CCCCN)NC(=O)[C@@H](CCCNC(=N)N)n2cc(CCc3ccccc3)nn2)nn1.Cl.Cl | 4 µg/mL | – | 8 µg/mL | 8 µg/mL | 8 µg/mL | 16 µg/mL | 2 µg/mL | > 32 µg/mL | 8 µg/mL | 8 µg/mL | – | 8 µg/mL | 16 µg/mL | 4 µg/mL | – | – | – | – |
| CC(C)CCOc1ccccc1-c1ccccc1OCc1cn(C[C@@H](CCCNC(=N)N)NC(=O)OCc2ccccc2)nn1.Cl | 4 µg/mL | 89.1% | > 32 µg/mL | > 32 µg/mL | 32 µg/mL | > 32 µg/mL | 8 µg/mL | > 32 µg/mL | 8 µg/mL | 32 µg/mL | 0.7% | 16 µg/mL | > 32 µg/mL | 4 µg/mL | – | – | – | – |
| CC(C)CCOc1ccccc1-c1ccccc1OCc1cn(C[C@@H](CCCCN)NC(=O)[C@@H](CCCNC(=N)N)n2cc(Cc3ccccc3)nn2)nn1.Cl.Cl | 8 µg/mL | – | 16 µg/mL | 16 µg/mL | 16 µg/mL | 16 µg/mL | 4 µg/mL | 21.9 µg/mL | 16 µg/mL | 16 µg/mL | – | 4 µg/mL | 8 µg/mL | 8 µg/mL | – | – | – | – |
| CC(C)CCOc1ccccc1-c1ccccc1OCc1cn(C[C@@H](CCCCN)NC(=O)Cc2ccccc2)nn1.Cl | 8 µg/mL | – | > 32 µg/mL | 32 µg/mL | 32 µg/mL | > 32 µg/mL | 16 µg/mL | 14.2 µg/mL | 8 µg/mL | 32 µg/mL | – | 8 µg/mL | 32 µg/mL | 8 µg/mL | – | – | – | – |
